Columns and labels:
Cavia porcellus [1] = organism: Cavia porcellus; test: Functional efficacy compared to 1 uM muscarine and the maximum response to carbachol in guinea pig ileum
How it was run: (§1)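 Agonist-evoked contractions were recorded and concentration–response curves built. EC50 is the concentration giving 50% of that tissue's own maximum, reported as −log EC50 (M).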

Cavia porcellus [2] = organism: Cavia porcellus; test: Functional efficacy compared to 1 uM muscarine and the maximum response to carbachol in guinea pig isolated atria
Rattus norvegicus [3] = organism: Rattus norvegicus; test: Determined for Functional efficacy compared to 1 uM muscarine in superior cervical ganglion
How it was run: (§2)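 Potentials were recorded by grease-gap between the ganglion body and the internal carotid nerve. Semicumulative concentration–response curves used 1-min agonist superfusions every 10 min. Potency is given as −log EC50 (M). Efficacy is the ratio to the maximum response to 1 µM (±)-muscarine chloride.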

Cavia porcellus [4] = organism: Cavia porcellus; test: (§3) Determined for potency (muscarinic agonistic activity) expressed in guinea pig isolated atria in vitro; format: functional
[5] = (§4) Determined for potency (muscarinic agonistic activity) expressed in superior cervical ganglion in vitro; format: functional, tissue-based, Rattus norvegicus; how it was run: as §2
Cavia porcellus [6] = organism: Cavia porcellus; test: (§5) Determined for potency (muscarinic agonistic activity) expressed in guinea pig ileum in vitro; format: functional; how it was run: as §1
Cavia porcellus [7] = organism: Cavia porcellus; test: as §5; conditions: read-out: Log EC50 (converted)
Cavia porcellus [8] = organism: Cavia porcellus; test: as §3; conditions: read-out: Log EC50 (converted)
Rattus norvegicus [9] = organism: Rattus norvegicus; test: as §4; format: functional; conditions: for EC50: Rattus norvegicus, Superior cervical ganglion; how it was run: as §2
[10] = biological target: T1, Muscarinic acetylcholine receptor M2 (Rattus norvegicus) (UniProt P10980)
T1 sequence (whole entry): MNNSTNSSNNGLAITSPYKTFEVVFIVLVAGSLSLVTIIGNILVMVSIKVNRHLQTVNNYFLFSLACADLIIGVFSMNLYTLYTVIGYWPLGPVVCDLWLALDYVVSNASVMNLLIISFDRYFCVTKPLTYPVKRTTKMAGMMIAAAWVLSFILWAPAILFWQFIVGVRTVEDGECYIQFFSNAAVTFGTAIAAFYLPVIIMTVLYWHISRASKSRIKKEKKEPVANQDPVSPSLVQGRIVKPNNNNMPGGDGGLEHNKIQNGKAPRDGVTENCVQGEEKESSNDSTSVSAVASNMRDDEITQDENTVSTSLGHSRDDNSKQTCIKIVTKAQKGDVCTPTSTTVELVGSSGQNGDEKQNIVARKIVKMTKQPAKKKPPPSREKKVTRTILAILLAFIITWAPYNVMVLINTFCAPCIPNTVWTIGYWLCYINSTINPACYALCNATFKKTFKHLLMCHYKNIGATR

[11] = biological target: T2, Muscarinic acetylcholine receptor M1 (Rattus norvegicus) (UniProt P08482)
T2 sequence (whole entry): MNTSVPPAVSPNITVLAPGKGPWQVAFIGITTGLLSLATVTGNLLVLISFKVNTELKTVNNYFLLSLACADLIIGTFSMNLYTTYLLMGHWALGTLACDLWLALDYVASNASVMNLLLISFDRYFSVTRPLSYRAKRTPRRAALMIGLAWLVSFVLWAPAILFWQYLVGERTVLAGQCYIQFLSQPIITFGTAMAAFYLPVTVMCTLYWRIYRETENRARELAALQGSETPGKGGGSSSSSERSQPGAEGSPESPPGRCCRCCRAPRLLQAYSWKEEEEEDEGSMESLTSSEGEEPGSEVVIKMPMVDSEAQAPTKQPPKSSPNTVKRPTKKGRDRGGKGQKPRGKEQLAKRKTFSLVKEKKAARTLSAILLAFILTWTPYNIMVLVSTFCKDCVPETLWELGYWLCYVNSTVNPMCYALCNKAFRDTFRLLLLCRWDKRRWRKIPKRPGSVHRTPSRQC

[12] = biological target: T2, Muscarinic acetylcholine receptor M1 (Rattus norvegicus); remark: listed apart in the source
[13] = biological target: T1, Muscarinic acetylcholine receptor M2 (Rattus norvegicus); remark: listed apart in the source

| SMILES | FE (Cavia porcellus [1]) | FE (Cavia porcellus [2]) | FE (Rattus norvegicus [3]) | EC50 (Cavia porcellus [7]) | EC50 (Cavia porcellus [8]) | K app [12] | K app [13] | Log EC50 (Rattus norvegicus [9]) | other results |
| --- | --- | --- | --- | --- | --- | --- | --- | --- | --- |
| CC1OCC2(CN3CCC2CC3)O1 (centres undefined) [listing 1 of 2 here] | 0.8 | 0.8 | 0.7 |  |  |  |  |  | EC50 (Cavia porcellus [4]): 83.2 µM; Log EC50 [5]: -4.83; EC50 (Cavia porcellus [6]): 6.31 µM |
| C[C@@H]1OCC2(CN3CCC2CC3)O1.C[C@H]1OCC2(CN3CCC2CC3)O1 (some centres undefined) [listing 1 of 2 here] | 0.8 | 0.8 | 0.7 | 3.31 µM | 21.9 µM |  |  |  | EC50 (Rattus norvegicus [9]): 5.75 µM |
| CC1OCC2(CN3CCC2CC3)O1 (centres undefined) [listing 2 of 2 here] |  |  |  |  |  |  |  |  | K app [10]: 13 µM; K app [11]: 6.8 µM |
| C[C@@H]1OCC2(CN3CCC2CC3)O1.C[C@H]1OCC2(CN3CCC2CC3)O1 (some centres undefined) [listing 2 of 2 here] |  |  |  |  |  | 5.9 µM | 8.4 µM |  |  |
| CC1OCC2(CN3CCC2CC3)O1 (single isomer, unassigned) [listing 1 of 2 here] |  |  |  |  |  |  |  | < -4 | EC50 (Cavia porcellus [6]): > 316 µM |
| CC1OCC2(CN3CCC2CC3)O1 (single isomer, unassigned) [listing 2 of 2 here] |  |  |  |  |  | 66 µM | 92 µM |  |  |
| C[C@@H]1OCC2(CN3CCC2CC3)O1 (stereo in doubt; 1A1) [listing 1 of 2 here] |  |  |  |  |  |  |  | < -4 |  |
| C[C@@H]1OCC2(CN3CCC2CC3)O1 (stereo in doubt; 1A1) [listing 2 of 2 here] |  |  |  |  |  | 55 µM | 64 µM |  |  |
| C[C@H]1OCC2(CN3CCC2CC3)O1 (stereo in doubt; 1B1) | 0.8 | 0.8 | 0.8 | 2.19 µM | 14.8 µM | 2.7 µM | 2.2 µM | -5.25 |  |
| C[C@@H]1OCC2(CN3CCC2CC3)O1 (stereo in doubt; 1B2) [listing 1 of 2 here] | 0.7 | 0.2 | 0.7 | 20 µM | 100 µM |  |  | -4.56 |  |
| C[C@@H]1OCC2(CN3CCC2CC3)O1 (stereo in doubt; 1B2) [listing 2 of 2 here] |  |  |  |  |  | 4.1 µM | 8.5 µM |  |  |
| C[N+](C)(C)CCOC(N)=O.[Cl-] [CARBACHOL] | 1 | 1 |  | 0.102 µM | 0.209 µM | 45 µM | 1.9 µM |  |  |
| C[C@@H]1O[C@H](C[N+](C)(C)C)C[C@H]1O [MUSCARINE] |  |  | 1.1 |  |  | 28 µM | 2.3 µM |  | EC50 (Rattus norvegicus [9]): 0.17 µM |

Reference: ChEMBL document CHEMBL1123768, “Synthesis and characterization of all four isomers of the muscarinic agonist 2'-methylspiro[1-azabicyclo[2.2.2]octane-3,4'-[1,3]dioxolane]” (J Med Chem, 1987)
